CYP2C9 inh: human CYP2C9 inhibition; CYP2C9 Supersomes, luciferin-H conversion, luminescence; inhibition, % at 5 µM; P11712; actives 20% (n = 96,000);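 active = blocking of liver enzyme CYP2C9 beyond about 50% at 5 µM, limit read from the data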
CYP2C19 inhib: human CYP2C19 inhibition | P33261 | CYP2C19 Supersomes, luciferin-H EGE luminescence, 30 min | inhibition, % at 5 µM | actives 21% (n = 96,000);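 active = CYP2C19 inhibition above a set limit at 5 µM in the primary screen, cut at about 50% in these data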
Target sequence (P33261 whole entry, looked up): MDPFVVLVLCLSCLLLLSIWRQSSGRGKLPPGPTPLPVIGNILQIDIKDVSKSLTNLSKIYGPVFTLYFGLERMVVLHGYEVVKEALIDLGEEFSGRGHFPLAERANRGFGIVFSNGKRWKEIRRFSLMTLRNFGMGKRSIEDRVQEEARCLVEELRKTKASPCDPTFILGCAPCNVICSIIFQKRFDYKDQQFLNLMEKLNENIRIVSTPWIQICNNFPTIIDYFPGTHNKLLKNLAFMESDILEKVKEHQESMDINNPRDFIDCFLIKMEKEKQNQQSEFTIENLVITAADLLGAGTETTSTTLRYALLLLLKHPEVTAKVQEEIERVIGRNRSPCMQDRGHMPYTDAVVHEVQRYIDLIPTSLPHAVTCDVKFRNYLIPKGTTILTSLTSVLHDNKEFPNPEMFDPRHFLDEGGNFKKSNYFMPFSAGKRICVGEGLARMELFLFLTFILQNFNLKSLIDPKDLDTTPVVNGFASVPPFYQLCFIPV
Ecoli tolC: E. coli tolC mutant growth inhibition; E. coli BW25113 tolC mutant growth, OD615; growth inhibition, % at 10 µM (by protocol); actives 2.2% (n = 65,000); AID 573;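 active = growth inhibition at or above a cutoff equal to the mean over every tested compound plus 3 SD, cut at about 60% in these data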;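 note: growth measured after 20 h incubation at 37 °C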
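Test system – E. coli BW25113 ΔtolC::kan, tolC deletion mutant strain · Detection – OD at 615 nm · Buffer or medium – LB with kanamycin 50 µg/mL · Times – 20 h compound exposure of bacteria at 37 °C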
CYP2C9 act: CYP2C9 (human) activation; recombinant CYP2C9, luciferin-H conversion, luminescence; stronger effect = higher value; factor 1 = untreated enzyme, 0 = blocked; actives 1.4% (n = 96,000); activation factor at 5 µM;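 active = activation factor of 2 or more for CYP2C9 at a 5 µM dose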
Ecoli WT expand: E. coli BW25113 growth inhibition, expanded screen | actives 0.15% (n = 98,000) | OD600 absorbance | growth inhibition, % at 100 µM;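 active = growth inhibition above about 50% at one test dose, limit read from the data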;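 note: growth measured after 20 h incubation at 37 °C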
CYP2C19 activ: activators of human cytochrome P450 2C19 | P33261 | recombinant CYP2C19, luciferin-H EGE luminescence; stronger effect = higher value; 0 = fully inhibited enzyme, 1 = untreated enzyme | activation factor at 5 µM | 96,000 tested, under 10 active | AID 1025;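 active = activation factor of at least 2 at 5 µM in the primary screen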
Each line names hits and unclear results; the compound was inactive in the other large screens. Hits are enriched below; roughly 29% of the tested compounds scored in any of these assays.

CCN(CC)S(=O)(=O)c1ccc(NC(=O)c2cccc3c2C(=O)N(CCOC)C3)cc1	none (no result: CYP2C9 inh, CYP2C19 inhib, CYP2C9 act, Ecoli WT expand, CYP2C19 activ)
COc1ccc(CC(=O)Nc2ccc(-c3noc(COc4ccccc4C)n3)cc2)cc1	none
CN(C)c1ccc(C2N(c3ccc(F)cc3)C(=O)C3CCCN32)cc1 (stereo unspecified)	none
Cc1ccc(S(=O)(=O)Nc2c(C)n(C)n(-c3ccccc3)c2=O)cc1C(=O)NCc1ccccn1	none
Cc1cc(N2CCC3(CC2)OCCO3)n2nc(C)c(-c3ccc(Cl)cc3)c2n1	none (no result: CYP2C9 inh, CYP2C19 inhib, CYP2C9 act, Ecoli WT expand, CYP2C19 activ)
Cc1ccc(CN=C2Nc3ccccc3CS2)cc1	CYP2C19 inhib 70.9 (no result: Ecoli tolC)
COc1cccc(Cn2cnc3c(NS(=O)(=O)c4ccc(Cl)cc4)c(C)c(C)cc32)c1	none (no result: Ecoli tolC)
CCCCC(=O)Nc1ccc(NC(=O)CC)cc1OC	none
CC1=CCC2C(=O)N(c3ccc(C(=O)N4CCCCCC4)cc3)C(=O)C2C1 (stereo unspecified)	none (no result: Ecoli tolC)
CCCCOC(=O)Nc1ccc(N2CCCCC2)cc1	CYP2C9 inh 52, CYP2C19 inhib 70
CCOC(=O)c1[nH]cnc1C(=O)Nc1ccncc1	CYP2C9 inh 54
CCOc1ncccc1C(=O)OCC(=O)c1ccc(Cl)s1	CYP2C19 inhib 55 (no result: Ecoli tolC)
Cc1nn(Cc2cccc(C(=O)N3N=C(C(F)F)CC3(O)C(F)F)c2)c(C)c1[N+](=O)[O-] (stereo unspecified)	CYP2C9 inh 85, CYP2C19 inhib 78 (no result: Ecoli tolC)
Cc1ccc(CNC(N)=S)cc1	none (no result: Ecoli tolC)
O=C(c1ccc2nc(N3CCOCC3)sc2c1)N1CCCC1	none
CCn1c(SCC(=O)Nc2ccc(NC(=O)c3ccco3)c(OC)c2)nc2ccccc2c1=O	none
COc1ccc(OCc2nnc3n2N=C(c2ccc(C)cc2)CS3)cc1	none
CSc1nc2ccc(S(=O)(=O)Nc3c(C)n(C)n(-c4ccccc4)c3=O)cc2s1	none
O=c1c2ccccc2nc(-c2ccccc2)n1CCCn1ccnc1	CYP2C9 inh 70, CYP2C19 inhib 72
COc1ccc(CNC(=O)CSc2nc(-c3ccccc3)cc(-c3cccs3)c2C#N)cc1	CYP2C9 inh 69 (no result: Ecoli tolC)
COc1cc(-c2nnc(SCC(=O)c3cc(C)n(CC4CCCO4)c3C)o2)cc(OC)c1OC (stereo unspecified)	none
CC(=O)NC(Cc1ccccc1C)C(=O)NC1CCN(c2c3c(nc4ncnn24)CCC3)CC1 (stereo unspecified)	none (no result: CYP2C9 inh, CYP2C19 inhib, CYP2C9 act, Ecoli WT expand, CYP2C19 activ)
CCOC(=O)c1nn(-c2ccccc2)c(=O)c(C#N)c1C	CYP2C19 inhib 70
CC(C)[C@H](NC(=O)NCc1ccco1)C(=O)O	none
O=C(CN1CCN(C(=O)c2ccccc2)CC1)Nc1ccc(Br)cn1	none
COc1ccccc1N1Cc2ccccc2C1	none (no result: Ecoli tolC)
O=C(CN(C(=O)CNC(=O)c1cccs1)c1ccc2c(c1)OCCO2)NC1CCCC1	CYP2C9 inh 90.9 (no result: Ecoli tolC)
Cc1ccc(-c2nc3sc4c(N)ncnc4c3c3c2CCCC3)cc1	none (no result: Ecoli tolC)
Cc1sc2nc(CN3CCCC3)nc(N3CCC(C(N)=O)CC3)c2c1C	none (no result: Ecoli tolC)
Cn1c(CSCc2ccccc2Cl)nnc1SCC(=O)Nc1nccs1	CYP2C9 inh 61
O=C(c1cccc(S(=O)(=O)NCc2ccccc2)c1)N1CCN(Cc2ccccc2)CC1	CYP2C19 inhib 64.8 (no result: Ecoli tolC)
COc1cccc(C(=O)NCC2CCN(c3ccc(S(=O)(=O)N4CCOCC4)cc3)CC2)c1	CYP2C9 inh 55.1, CYP2C19 inhib 55.8
Cc1cccc(OCCC(=O)Nc2c(C)n(C)n(-c3ccccc3)c2=O)c1	none
C=CC[N+](C)(C)CCCNC(=O)/C=N/O	none (no result: CYP2C9 inh, CYP2C19 inhib, CYP2C9 act, Ecoli WT expand, CYP2C19 activ)
COc1ccc(C2=NN(CN3C(=O)C(=O)c4ccccc43)C(c3ccc(C)cc3)C2)cc1 (stereo unspecified)	CYP2C9 inh 76, CYP2C19 inhib 51 (no result: Ecoli tolC)
COc1ccc(C2=Nn3c(nnc3-c3cccnc3)SC2)cc1	none (no result: CYP2C9 inh, CYP2C19 inhib, CYP2C9 act, CYP2C19 activ)
C/C(=N\NC(=O)C1CCCN(S(=O)(=O)c2ccccc2)C1)c1ccncc1 (stereo unspecified)	CYP2C9 inh 68.6 (no result: Ecoli tolC)
OCCN(Cc1ccccc1)Cc1ccccc1Cl	CYP2C19 inhib 81
N#CC(C(=O)Nc1ccc(Cl)c(Cl)c1)=C1Nc2ccccc2N1	none
O=C(CN1CCN(Cc2ccccc2)CC1)Nc1cccc(C(F)(F)F)c1	CYP2C9 inh 51, CYP2C19 inhib 55 (no result: Ecoli tolC)
C=CCc1ccc(OCCOc2ccc(/C=N/n3cnnc3)cc2OCC)c(OC)c1	CYP2C19 inhib 61 (no result: Ecoli tolC)
Clc1ccc(OCc2nc(-c3ccncc3)no2)cc1	CYP2C9 inh 95, CYP2C19 inhib 95 (no result: Ecoli tolC)
O=C(CCC(=O)NC1CCCCCCC1)Nc1nnc(C(F)(F)F)s1	CYP2C9 inh 83 (no result: Ecoli tolC)
O=C(Cc1coc(-c2ccc(F)cc2)n1)NCc1ccccc1	none
Cc1ccccc1CN1C(=O)C(O)(CC(=O)c2ccncc2)c2ccccc21 (stereo unspecified)	CYP2C19 inhib 90
Cc1cc(-c2nnc(-c3ccccc3)c(-c3ccccc3)n2)c(C)o1	CYP2C9 inh 71
C=C(C)c1cccc(C(C)(C)NC(=O)Nc2ccc3[nH]c(=O)[nH]c3c2)c1	none
Clc1ccc(CN=C2Nc3ccccc3CS2)cc1	CYP2C19 inhib 85.7 (no result: Ecoli tolC)
O=C(CCCN1C(=O)C2CCCCN2C1=O)N1CCN(c2ccc([N+](=O)[O-])cc2)CC1 (stereo unspecified)	none (no result: Ecoli tolC)
COc1ccc2c(c1OC)C(=O)NC(C)=C(C(=O)OC(C)(C)C)C2O (stereo unspecified)	CYP2C9 inh 56, CYP2C19 inhib 81
CCCCN(CCCC)S(=O)(=O)c1ccc(NC(=O)Cc2cccs2)cc1	CYP2C9 inh 89, CYP2C19 inhib 66 (no result: Ecoli tolC)
c1ccc(Cn2nnc3c(N4CCCC4)ncnc32)cc1	none
O=C(C1CC1)N1CCc2cc(Br)cc(S(=O)(=O)NCc3ccc4c(c3)OCO4)c21	CYP2C19 inhib 66.8
c1ccc(CSc2nncn2-c2ccccn2)cc1	CYP2C19 inhib 88
COC(=O)CCC(=O)Nc1ccc(Br)cc1	CYP2C19 inhib 65
C=CCn1c(CCNC(=O)C(C)(C)C)nc2ccccc21	none
O=C(Nc1ccc(Cl)c(Cl)c1)c1csc(-c2ccccc2)n1	none (no result: Ecoli tolC)
Cc1nn(Cc2cccc(C(=O)NC(C)c3ccc(C(C)(C)C)cc3)c2)c(C)c1[N+](=O)[O-] (stereo unspecified)	CYP2C9 inh 87, CYP2C19 inhib 78 (no result: Ecoli tolC)
O=C1C(c2ccc(F)cc2)N(Cc2ccc3c(c2)OCO3)C(=O)CN1C1CCCC1 (stereo unspecified)	none
C=CCn1c(NCc2ccc(N(C)C)cc2)nc2ccccc21	CYP2C19 inhib 96.2
O=S(=O)(NCc1ccc2c(c1)OCO2)c1cccc2cccnc12	CYP2C19 inhib 64, CYP2C9 act 2.7
CC12CCC(C(=O)N(NC(=O)c3cc(Cl)ccc3O)C1=O)C2(C)C (stereo unspecified)	none (no result: Ecoli tolC)
COc1ccc(S(=O)(=O)N(CC(=O)NCc2ccco2)c2ccccc2)cc1OC	CYP2C19 inhib 91

Compound activity: PubChem, several laboratories
